Activity calls are given as the source filed them. No cut-off for these calls is given here.
Experiments:
[1] = Cytotoxicity against human NCI-H1435 cells expressing CES2 gene after 5 to 6 days by MTT assay; format: functional
Outline: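 MTT growth assay: 2000–4000 viable cells plated, left overnight at 37 °C in 5% CO₂, then exposed to a range of drug concentrations for 5–6 days. MTT added at 0.4 mg/mL final for 4 h, and formazan dissolved in 0.2 N HCl in 75% isopropanol. Absorbance normalized to vehicle control and IC₅₀ obtained from the curves.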

[2] = system: Mus musculus; assay: Toxicity in NOD/SCID mouse xenografted with human HepG2 cells expressing CES2 gene assessed as body weight loss at 5 mg/kg, iv administered on day 7, 14 and 21 after tumor implantation measured after 5 weeks; format: organism-based; design: dose 5 mg/kg, route intravenous; conditions: in vivo, 840 h
Outline: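 Same NOD/SCID N-Hep G2 flank xenograft model: i.v. tail-vein dosing on days 7, 14 and 21 in 5% DMSO/95% D5W, doses in Dox-equivalent mg/kg, 10 mice/group, vehicle controls. Body weight recorded weekly and followed over the first 5 weeks.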

[3] = system: NCI-H1435; assay: Antitumor activity against human NCI-H1435 cells expressing CES2 gene xenografted in pentyl PABC-doxazolidine-pretreated athymic nude mouse assessed as inhibition of tumor growth at 3 to 4 mg/kg, iv administered on day 63 after tumor implantation; format: functional, organism-based
Outline: (§1)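 Athymic nude females, 4–6 weeks old, given ~2 × 10⁶ H1435 cells s.c. in the left flank on day 0; 10 mice/group. I.v. tail-vein doses (Dox-equivalent mg/kg) in 5% DMSO/95% D5W on days 7, 14 and 21, with all groups retreated on days 56, 63 and 70; vehicle controls. Caliper volume π × short² × long/6. Cube roots analysed with day-7 size as baseline covariate, by period.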

[4] = system: HepG2; assay: Antitumor activity against human HepG2 cells expressing CES2 gene xenografted in pentyl PABC-doxazolidine-treated NOD/SCID mouse assessed as slowing of large, rapidly growing tumor growth at 5 mg/kg, iv administered on day 52 after tumor implantation; format: functional, organism-based; design: dose 5 mg/kg
Outline: (§2)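 NOD/SCID females, 4–6 weeks old, each given ~1.5 × 10⁷ N-Hep G2 cells s.c. in the left flank; 10 mice/group. Dosed i.v. by tail vein on days 7, 14 and 21, in mg/kg Dox-equivalent, from DMSO diluted into D5W (5% DMSO/95% D5W), 100 µL/mouse. Vehicle-only controls. The 3 mg/kg group was redosed at 5 mg/kg on days 45 and 52. Tumor volume (π × short diameter² × long diameter/6) measured weekly.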

[5] = system: NCI-H1435; assay: Antitumor activity against human NCI-H1435 cells expressing CES2 gene xenografted in athymic nude mouse assessed as inhibition of tumor growth at 4 mg/kg, iv administered on day 7, 14 and 21 after tumor implantation; format: functional, organism-based; design: dose 4 mg/kg; outline: as §1
[6] = Metabolic stability in NOD/SCID mouse plasma up to 24 hrs by reverse-phase HPLC analysis; format: ADME, cell-free; conditions: read-out: Stability
Outline: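 PPD from a 1 mM DMSO stock diluted 10 µL into 190 µL of plasma (healthy NOD/SCID mouse, or pooled human from 40 donors) at 37 °C; sampled at 0 and 24 h. Samples digested with proteinase K (2 mg/mL) for 4 h at 37 °C, then run on C18 reverse-phase HPLC with a triethylammonium acetate pH 6.0/acetonitrile gradient, detection at 480 nm.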

[7] = system: NCI-H1435; assay: Antitumor activity against human NCI-H1435 cells expressing CES2 gene xenografted in pentyl PABC-doxazolidine-pretreated athymic nude mouse assessed as inhibition of tumor growth at 3 to 4 mg/kg, iv administered on day 70 after tumor implantation; format: functional, organism-based; outline: as §1
[8] = system: Mus musculus; assay: Toxicity in NOD/SCID mouse xenografted with human HepG2 cells expressing CES2 gene assessed as survival at 5 mg/kg, iv administered on day 7, 14 and 21 after tumor implantation; format: organism-based; design: dose 5 mg/kg, route intravenous; conditions: in vivo
Outline: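 Female NOD/SCID mice, 4–6 weeks old, 10 per group. About 1.5 × 10⁷ N-Hep G2 cells were injected s.c. into the left flank. Tail-vein i.v. dosing (mg/kg Dox-equivalent weight) was given on days 7, 14 and 21. Vehicle was 5% DMSO/95% D5W, and controls received vehicle only. Body weight was measured weekly over the first 5 weeks. Survival was followed to study end.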

[9] = Toxicity in pentyl PABC-doxazolidine-treated NOD/SCID mouse xenografted with human HepG2 cells expressing CES2 gene assessed as mortality rate at 5 mg/kg, iv administered on day 45 after tumor implantation; format: organism-based; design: dose 5 mg/kg, route intravenous; conditions: in vivo, read-out: Activity
Outline: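 NOD/SCID females carried s.c. left-flank N-Hep G2 xenografts (about 1.5 × 10⁷ cells). They first received i.v. 3 mg/kg Dox-equivalent on days 7, 14 and 21. The same group was then redosed i.v. at 5 mg/kg on days 45 and 52 in 5% DMSO/95% D5W. There were 10 mice per group. Deaths were counted to the end of the study.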

[10] = system: Mus musculus; assay: Toxicity in athymic nude mouse xenografted with human NCI-H1435 cells expressing CES2 gene assessed as vacuolar degeneration of kidney tissue administered with six iv injection of 3 to 4 mg/kg by hematoxylin/eosin staining-based microscopy; format: organism-based; design: dose 3-4 mg/kg, route intravenous; conditions: in vivo
Outline: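 Kidney and ileum taken from the H1435 nude-mouse study (six i.v. injections). Formalin-fixed for 24 h, paraffin-embedded, and cut into 4 µm sections. Sections deparaffinized in xylene, rehydrated through an ethanol series, stained in Harris hematoxylin for 50 s with eosin, then dehydrated and mounted. Morphology assessed by microscopy.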

[11] = system: Mus musculus; assay: Toxicity in athymic nude mouse xenografted with human NCI-H1435 cells expressing CES2 gene assessed as myofibril disorganization and vacuolization of heart tissue administered with six iv injection of 3 to 4 mg/kg by hematoxylin/eosin staining-based microscopy; format: organism-based; design: dose 3-4 mg/kg, route intravenous; conditions: in vivo
Outline: (§3)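 Hearts and livers taken from the H1435 nude-mouse study (six i.v. injections) after CO₂/cervical dislocation. Fixed in 10% formalin for 24 h, paraffin-embedded, and cut at 4 µm. Slides deparaffinized in xylene and ethanol, stained with Mayer's hematoxylin for 2 min, blued in 1% ammonium hydroxide, and counterstained with eosin for 30 s. Examined by light microscopy.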

[12] = system: Mus musculus; assay: Toxicity in iv dosed athymic nude mouse xenografted with human NCI-H1435 cells expressing CES2 gene assessed as appearance of cytoplasmic lipid droplets in hepatocytes administered as six injection by hematoxylin/eosin staining-based microscopy; format: organism-based, Hepatocyte; outline: as §3
[13] = system: Mus musculus; assay: Toxicity in NOD/SCID mouse xenografted with human HepG2 cells expressing CES2 gene at 3 mg/kg, iv administered on day 7, 14 and 21 after tumor implantation; format: organism-based; design: dose 3 mg/kg, route intravenous; conditions: in vivo
[14] = system: NCI-H460; assay: Cytotoxicity against human H460 cells expressing CES2 gene
[15] = system: NCI-H1435; assay: Antitumor activity against human NCI-H1435 cells expressing CES2 gene xenografted in pentyl PABC-doxazolidine-pretreated athymic nude mouse assessed as inhibition of tumor growth at 3 to 4 mg/kg, iv administered on day 56 after tumor implantation; format: functional, organism-based; outline: as §1
[16] = system: HepG2; assay: Antitumor activity against human HepG2 cells expressing CES2 gene xenografted in NOD/SCID mouse assessed as inhibition of tumor growth at 4 to 5 mg/kg, iv administered on day 7, 14 and 21 after tumor implantation; format: functional, organism-based; outline: as §2
[17] = system: NCI-H1435; assay: Antitumor activity against human NCI-H1435 cells expressing CES2 gene xenografted in athymic nude mouse assessed as inhibition of tumor growth at 3 mg/kg, iv administered on day 7, 14 and 21 after tumor implantation; format: functional, organism-based; design: dose 3 mg/kg; outline: as §1

With CCCCCOC(=O)Nc1ccc(COC(=O)N2CO[C@@H]3[C@H](C)O[C@@H](O[C@H]4C[C@](O)(C(=O)CO)Cc5c(O)c6c(c(O)c54)C(=O)c4c(OC)cccc4C6=O)C[C@@H]32)cc1 the logIC50 [1] was -6.92, the Activity [2] was 10% and the inhibition [3] was “Active”. For the same compound, the Activity [4] was “Active”, the inhibition [5] was “Active” and the remaining at 24 h [6] was 16%. The inhibition [7] was “Active”, the Activity [8] was “Non-toxic” and the mortality [9] was 60%. For the same compound, the Activity [10] was “Non-toxic”, the Activity [11] was “Non-toxic” and the Activity [12] was “Dose-dependent effect”. The Activity [13] was “Non-toxic”, the GI50 [14] was 447 nM and the inhibition [15] was “Active”. The inhibition [16] was “Active” and the inhibition [17] was “Active”.

From ChEMBL document CHEMBL1153806, “Preclinical efficacy of a carboxylesterase 2-activated prodrug of doxazolidine” (J Med Chem, 2009)
